Published values pooled from the literature.
Lines come from different studies, so protocols differ.
Target: High affinity nerve growth factor receptor (NTRK1, Homo sapiens, UniProt P04629)

Structure (SMILES)	assay	conditions	quantity	result
Nc1cnc(N2CCc3cc(S(=O)(=O)Nc4c(F)cc(Cl)cc4F)cc(N4CCCC4=O)c32)nc1	cell-free assay, competition with immobilised ligand	1 µM	remaining binding	100%
Oc1cccc(-c2nc(N3CCOCC3)c3oc4ncccc4c3n2)c1	enzyme activity, inhibitor	10 µM	remaining activity	93%
Cc1ccc(C(=O)NCc2ccsc2)cc1C#Cc1cn(C(C)C)c2ncnc(N)c12	enzyme activity, inhibitor	1 µM	activity vs control	74%
Cc1cc(NC(=O)c2cccc3cc(-c4cccc5[nH]nc(N)c45)ccc23)ccc1F	enzyme activity, inhibitor	0.1 µM	activity vs control	121%
C[C@@H]1CCN(C(=O)CC#N)C[C@@H]1N(C)c1ncnc2[nH]ccc12	cell-free assay	0.5 µM	remaining signal	94.1%
CCN(CC)CCNC(=O)c1c(C)[nH]c(/C=C2\C(=O)Nc3ccc(F)cc32)c1C	enzyme activity, inhibitor	0.1 µM	remaining activity	19%
O=C(Nc1cnn(-c2csc(C(=O)NC3COC3)c2)c1)Nc1ccccc1Cl	enzyme activity, inhibitor	5 µM	remaining activity	100%
O=C(NCc1ncc(C(F)(F)F)cc1Cl)c1ccc2c(c1)C1(CCS(=O)(=O)CC1)[C@@H](C1CC1)N2S(=O)(=O)c1ccc(F)cc1	cell-free assay, competition with immobilised ligand	1 µM	remaining binding	75%
Cc1cnc(NC2CCOCC2)nc1-n1cnc(C(=O)NC(CN)c2cc(F)cc(Cl)c2)c1 (centres unmarked)	enzyme activity, inhibitor, radiometric	1 µM	remaining activity	100%
Cc1[nH]c(/C=C2\C(=O)Nc3ccc(F)cc32)c(C)c1C(=O)N[C@H]1CCN(C(=O)N(C)C)C1	enzyme activity, inhibitor	0.1 µM	remaining activity	34%
C[C@@H]1CN(c2cc(-c3n[nH]c4ccc(OC5(C)CC5)cc34)ncn2)C[C@H](C)O1	cell-free assay, competition with immobilised ligand	0.1 µM	remaining binding	73%
O=C(Cc1ccc(C(F)(F)F)cc1)Nc1cccc(C(=O)Nc2ccc3[nH]ncc3c2)c1	enzyme activity, inhibitor, FRET	1 µM	inhibition	46%
COc1cc(Nc2cnc(C#N)c(O[C@H](C)CN(C)C)n2)ncc1-c1cnn(C)c1	enzyme activity, inhibitor, radiometric	10 µM	remaining activity	28%
FC(F)(F)Oc1cccc(-c2cnc3ccc(-c4ccncc4)nn23)c1	enzyme activity, inhibitor, radiometric	5 µM	activity vs control	15%
O=C(Nc1ccc(Br)cc1)Nc1cccc(C(=O)Nc2ccc3[nH]ncc3c2)c1	enzyme activity, inhibitor, FRET	1 µM	inhibition	50.5%
CS(=O)(=O)N1CCCC(NC(=O)[C@H](CCC2CCCCC2)NC(=O)c2ccc(CNc3ncnc4c3nnn4-c3ccccc3)cc2)C1 (some centres unmarked)	cell-free assay, competition with immobilised ligand	0.1 µM	remaining binding	100%
Cc1ccc(NC(=O)c2ccc(C)c(C(F)(F)F)c2)cc1C#Cc1nn(C2CCC(O)CC2)c2ncnc(N)c12 (centres unmarked)	cell-free assay	10 µM	remaining signal	72%
CC(C)(O)[C@H]1CC[C@H](Nc2ccc3ncc(-c4cccc(C(F)(F)F)c4)n3n2)CC1	enzyme activity, inhibitor	1 µM	remaining activity	21.9%
CCOCCn1cc(C(=O)Nc2ccc(-n3nc(-c4cccnc4)cc3C(F)(F)F)cn2)ccc1=O	cell-free assay, competition with immobilised ligand	1 µM	remaining binding	100%
O=C(Nc1cnn(-c2csc(C(=O)NC3COC3)c2)c1)Nc1c(F)cccc1Cl	enzyme activity, inhibitor	5 µM	remaining activity	87.8%
CC(=O)N1CCC(c2ccc(C(=O)NC(=N)N)cc2C(F)(F)F)CC1	cell-free assay, competition with immobilised ligand	1 µM	remaining binding	100%
O=C(Nc1ccc2[nH]ncc2c1)c1cccc(NC(=S)Nc2cc(C(F)(F)F)cc(C(F)(F)F)c2)c1	enzyme activity, inhibitor, FRET	1 µM	inhibition	51.3%
O=C1NC(=O)c2cc(Nc3ccc(F)cc3)c(Nc3ccc(F)cc3)cc21	cell-free assay	0.5 µM	remaining signal	93.6%
O=C(Nc1ccc2[nH]ncc2c1)c1cccc(NC(=O)c2cc(C(F)(F)F)ccc2F)c1	enzyme activity, inhibitor, FRET	1 µM	inhibition	34%
COc1cc(-c2cn(C3CCc4ccccc4N(CC(F)(F)F)C3=O)nn2)ccc1-n1ccc(C)n1 (centres unmarked)	cell-free assay, competition with immobilised ligand	1 µM	remaining binding	63%
O=C(Nc1cnn2ccc(N3CCC[C@@H]3c3cc(F)ccc3F)nc12)N1CC[C@H](O)C1	enzyme activity, inhibitor, FRET	1 µM	inhibition	100%
CN([C@@H]1CCc2c(CC(=O)O)c3cc(S(C)(=O)=O)ccc3n2C1)S(=O)(=O)c1ccc(F)cc1	cell-free assay, competition with immobilised ligand	1 µM	remaining binding	100%
O=C(Nc1cccc(F)c1)Nc1cccc(C(=O)Nc2ccc3[nH]ncc3c2)c1	enzyme activity, inhibitor, FRET	1 µM	inhibition	51.3%
CC(C)(C)c1nc(-c2cccc(NS(=O)(=O)c3c(F)cccc3F)c2F)c(-c2ccnc(N)n2)s1	enzyme activity, inhibitor, radiometric	1 µM	remaining activity	78%
